High-throughput results from PubChem.
MLL AF4-AF9 inh = inhibitors of AF4 peptide binding to AF9, primary screen, biochemical, AlphaScreen, biotin-AF4 peptide, FLAG-AF9, single point; Protein AF-9 (Homo sapiens), P42568; inhibition, % at 10 µM; actives 0.47% (n = 350,000);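 active means every replicate reaching a set inhibition limit, whatever the replicate mean, cut at about 25% in these data; inconclusive means mean inhibition reaches that limit but some replicates miss it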;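 further: 0% = plate neutral control median and 100% = total signal loss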
Target sequence (P42568 whole entry, looked up): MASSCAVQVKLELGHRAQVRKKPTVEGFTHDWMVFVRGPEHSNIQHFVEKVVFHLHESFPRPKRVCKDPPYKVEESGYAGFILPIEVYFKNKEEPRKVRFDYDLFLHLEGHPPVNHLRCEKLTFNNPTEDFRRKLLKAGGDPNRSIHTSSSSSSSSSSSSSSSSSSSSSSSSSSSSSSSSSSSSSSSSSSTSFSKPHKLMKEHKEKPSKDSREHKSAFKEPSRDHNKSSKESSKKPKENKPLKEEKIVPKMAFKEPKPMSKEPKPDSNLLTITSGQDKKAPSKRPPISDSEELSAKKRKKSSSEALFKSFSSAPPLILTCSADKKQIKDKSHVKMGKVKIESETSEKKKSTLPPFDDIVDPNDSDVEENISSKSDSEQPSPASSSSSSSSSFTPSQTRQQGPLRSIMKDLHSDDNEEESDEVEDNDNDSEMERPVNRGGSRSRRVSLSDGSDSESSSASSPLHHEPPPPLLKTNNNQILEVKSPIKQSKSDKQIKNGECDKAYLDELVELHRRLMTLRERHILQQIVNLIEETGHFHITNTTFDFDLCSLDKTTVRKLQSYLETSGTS
Cneo AK release = Cryptococcus neoformans cell lysis inducers, primary screen, AK release luminescence, single concentration; lysis activity, % at 15 µM; AID 651654, 2012; C. neoformans lysis, adenylate kinase release luminescence, 4 h; normalised: neutral wells 0, clomiphene wells 100; actives 0.2% (n = 360,000);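 active means mean lysis activity across replicates of at least 80%, whatever share of replicates individually reach that level; inactive means mean lysis activity below 80%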
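Material: C. neoformans cells; Schedule: 4 h static compound exposure, 37 °C, read 1 h post-reagent; Measured by: adenylate kinase release luminescence; Read-out: signal increase indicating cell lysis; Controls: Clomiphene as positive lysis control.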
DENV2 CPE rescue = inhibitors of DENV2 cytopathic effect, primary screen, cell-based, plate reader, single concentration; DENV2-infected cells, cytopathic effect rescue; CPE inhibition, % at 9.99 µM; actives 1.7% (n = 350,000); AID 651640, 2012; in the data active means CPE inhibition above about 20%, passing the limit was not always enough; inconclusive means no clear call, values can overlap the other calls; tested in BHK-21 cells;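 further: 0% = median of neutral control wells and 100% = median of positive control wells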
Ecoli rRNA inh = reduced GFP signal of wild-type E. coli, primary screen, bacterial rRNA inhibitor project, GFP/RFP fluorescence, OD600, single point; E. coli WT GFP vs humanized-ribosome RFP mutants, 24 h; active compounds read low; DMSO median 0, no signal -100; actives 1.6% (n = 350,000); GFP signal change (wild-type ribosome), % (concentration not given with the values);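 active means significant combined selectivity score with lowered wild-type GFP, culture density cut under 30%, mutant RFP and density less affected; inactive means any of these conditions unmet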
PfHsp90 yeast 2 = growth inhibition of PfHsp90-expressing yeast, primary screen, antimalarial PfHsp90 inhibitor project, S. cerevisiae, BacTiter-Glo luminescence, single point, set 2. inhibition, % at 9.4 µM. BacTiter-Glo ATP, 48 h; yeast lacking PDR1 and PDR3 efflux regulators. actives 0.32% (n = 310,000);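 active means every replicate shows inhibition above about 80%, whatever the replicate mean, limit read from the data; inconclusive means mean inhibition reaches the set limit but some replicate falls short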;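 further: 0% = DMSO neutral controls and 100% = 20 µM radicicol positive controls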
S100A4 MyoIIA = inhibitors of S100A4-myosin IIA peptide binding, primary screen, biochemical, fluorescence polarization, TAMRA-MyoIIA peptide | actives 0.14% (n = 360,000) | inhibition, % at 10.7 µM | Protein S100-A4 (Homo sapiens), P26447;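 active means mean inhibition of at least 70% across replicates, with every replicate also reaching that level; inconclusive means mean inhibition reaches 70% but some replicates fall short; inactive means mean inhibition below 70%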
Target sequence (P26447 whole entry, looked up): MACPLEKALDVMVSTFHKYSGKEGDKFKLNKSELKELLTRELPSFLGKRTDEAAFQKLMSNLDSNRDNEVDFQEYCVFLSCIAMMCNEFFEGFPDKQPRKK
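assay system = human S100A4 monomer with TAMRA-labelled myosin IIA peptide | also added = labelled myosin peptide probe, 5 nM | incubation = 5 min between mix addition and reading | control set = DMSO and TFP controls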
HepG2 cytotox = cytotoxicity in HepG2 cells, dose response, cytotoxicity control, cell-based, CellTiter-Glo luminescence, cherry-pick, set 4; shares compounds with Ecoli rRNA inh; HepG2 viability, ATP luminescence, 72 h; activity change, negative = cytotoxicity, unspecified at 26 µM; 30 tested, under 10 active;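 active means compounds whose fitted half-maximal signal-loss concentration is at most twice their highest valid dose; inconclusive means flat curve with 30 to 70% signal loss, or poor fit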
AID977621 = growth inhibition of wild-type GFP E. coli, dose response, H69 mutant RFP, cherry-pick | AID 977621, 2014 | E. coli wild-type GFP strain growth, fluorescence, 24 h | activity change, negative = inhibition at 50 µM | 1,900 tested, under 10 active | shares compounds with Ecoli rRNA inh;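 active means Wild-type ribosome reporter drop at least double the humanized mutant ribosome reporter drop, growth loss under a set limit; inconclusive means no clear call, values can overlap the other calls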;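 further: wild-type GFP and H69 mutant RFP strains grown together 50/50 in each well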
AID977628 = E. coli growth inhibition, wild-type GFP versus h24 humanized RFP strain, dose response, h24 mutant RFP vs wild-type GFP, cherry-pick | shares compounds with Ecoli rRNA inh | E. coli WT GFP strain growth, fluorescence, 24 h | activity change, negative = inhibition at 50 µM | 1,900 tested, under 10 active | AID 977628, 2014;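 active means compound lowering the normal-ribosome reporter at least twice as much as the humanized-ribosome reporter, growth loss under a set limit; inconclusive means no clear call, values can overlap the other calls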;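 further: wild-type GFP and h24 humanized RFP strains co-cultured 1 to 1 per well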
Active calls of the source: *; ? = inconclusive; . = no result shown. In the library only some 3.2% were active in any assay of this set; here they are far more common.

SMILES	MLL AF4-AF9 inh	Cneo AK release	DENV2 CPE rescue	Ecoli rRNA inh	PfHsp90 yeast 2	S100A4 MyoIIA	AID977621	AID977628	others
Cc1ccc(NC(=O)Nn2cnnc2)cc1Cl	0	-7	1	16	6	-1	.	.
CCN(C[C@H]1N[C@@](CC)(C(=O)OC)[C@H]2C(=O)N(C)C(=O)[C@@H]12)S(=O)(=O)c1ccc(-c2ccccc2)cc1	-1	3	-5	-11	8	2	.	.
CCC(=O)N1CC[C@@H]2[C@@H](CO)Nc3ccc(-c4ccc(C(=O)N(C)C)cc4)cc3[C@@H]21	0	8	20	5	.	6	.	.
C[C@@H]1CN([C@@H](C)CO)C(=O)c2cccc(NC(=O)C3CC3)c2O[C@H]1CN(C)Cc1ccc2c(c1)OCO2	-2	-1	2	-3	.	2	.	.
COc1ccc(S(=O)(=O)N(C)C)cc1NC(=O)c1ccc2c(c1)NC(=O)C(C)S2 (stereo not drawn)	2	0	1	-21*	6	-6	-0.9	.
COCC(=O)Nc1ccc2c(c1)[C@H]1C[C@H](CC(=O)OC)O[C@H](CO)[C@H]1O2	.	5	0	2	.	.	.	.
COc1ccc(S(=O)(=O)N(C)C[C@@H]2Oc3ccc(NC(=O)Nc4ccccc4)cc3C(=O)N([C@H](C)CO)C[C@H]2C)cc1	0	-1	-4	-10	.	10	.	.
COc1cc(/C=C(/C(=O)O)c2ccc(-c3ccccc3)cc2)cc(OC)c1OC	1	2	-2	-9	-40	-3	.	.
C[C@@H]1CN([C@@H](C)CO)C(=O)c2cccc(NC(=O)Nc3ccccc3)c2O[C@@H]1CN(C)C(=O)Nc1cccc2ccccc12	0	.	.	0	.	.	.	.
O=C(C[n+]1ccn(-c2ccccc2)c1)c1ccc([N+](=O)[O-])cc1	4	-1	7	-22*	1	4	.	-7.8
CCOc1ccccc1NC(=O)c1ccc2ccccc2c1	-8	0	?	-25*	-16	0	.	?	HepG2 cytotox=2.5
O=C(C[C@@H]1C[C@H]2c3cc(NC(=O)NC4CCCC4)ccc3O[C@H]2[C@@H](CO)O1)NCC1CC1	0	-9	-2	1	.	0	.	.
CO[C@@H]1CN(C)C(=O)c2ccc(NC(=O)CC(F)(F)F)cc2OC[C@H](C)N(CC2CC2)C[C@@H]1C	.	.	.	1	.	.	.	.
CCOC(=O)C1=NNC(C(=O)c2ccc(C)cc2)C1c1ccc(C)cc1 (stereo not drawn)	.	1	.	.	-8	.	.	.
COc1ccc(C#Cc2cnc3c(c2)C(=O)N([C@H](C)CO)C[C@H](C)[C@H](CN(C)C(C)=O)O3)cc1	-6	-5	-1	2	.	-4	.	.
O=C(c1cnc(Cc2c[nH]c3ccccc23)c(I)c1)N1CCCCC1	5	20	2	-24*	.	2	-17	.
CNC(=O)Cn1c(C)cc(=O)c2cccc(OC)c21	1	2	1	-1	.	1	.	.
C[C@@H]1CN([C@H](C)CO)C(=O)c2cc(C#Cc3ccccn3)cnc2O[C@@H]1CN(C)Cc1ccncc1	-7	2	-4	2	.	-32	.	.
CN(C)CC#Cc1cccc(-c2nc(C(=O)N3CCN(Cc4ccccc4)CC3)cc3c2[C@@H](CCO)N(S(=O)C(C)(C)C)C3)c1 (stereo partly drawn)	1	.	0	.	.	-30	.	.
Cc1cccc(OCCNc2ncccc2[N+](=O)[O-])c1	16	1	-4	-17*	.	5	?	.
O=C(O)c1cc(-c2ccc(Cl)s2)nc2ccccc12	-1	.	-1	-27*	-19	3	-13	?
C=C[C@H](COC(C)=O)N(C(=O)OC(C)(C)C)S(=O)(=O)c1ccc(Br)cc1	-6	-13	2	.	.	-3	.	.
Cc1ccc(S(=O)(=O)/N=C2\C=C(Nc3cccc(C(=O)O)c3)C(=O)c3ccccc32)cc1	8	4	-1	3	23	-3	.	.
COCC(=O)Nc1ccc2c(c1)[C@@H]1C[C@@H](CC(=O)NCc3ccccc3F)O[C@@H](CO)[C@@H]1O2	1	-2	11	-1	.	-28	.	.
CC1=CC(C)(C)N(C(=O)CSc2nnc(C)s2)c2ccc(C)cc21	2	1	4	-17*	3	-1	5.1	?
SMILES	MLL AF4-AF9 inh	Cneo AK release	DENV2 CPE rescue	Ecoli rRNA inh	PfHsp90 yeast 2	S100A4 MyoIIA	AID977621	AID977628	others
CCOc1ccccc1NC(=O)c1c(NC(=O)CCC(=O)O)sc2c1CCCCC2	-25	.	1	-19	-6	-19	.	.
Oc1ccccc1Oc1ncc(Br)c(Cl)n1	-1	3	9	-25*	17	-3	.	3.7
C[C@H](CO)N1C[C@H](C)[C@@H](CN(C)C(=O)Nc2ccc(F)cc2)Oc2ccc(NC(=O)Cc3cn(C)c4ccccc34)cc2C1=O	3	-2	0	-2	.	-14	.	.
O=C(CCNC(=O)c1ccco1)Nc1cccc(Br)c1	0	.	-7	-20*	36	34	-20	?
CC1(C(=O)NS(=O)(=O)c2cccs2)CCN1C(=O)C1(c2ccc(Cl)cc2)CCC1 (stereo not drawn)	-2	0	3	-33*	.	-1	-22	.
Cc1ccc(CC2C(=O)N(c3cc(Cl)ccn3)C(=O)C2C)cc1 (stereo not drawn)	-2	.	?	-20*	-11	-2	-20	?
CC1CCN(CC(O)COCCC23CC4CC(CC(C4)C2)C3)CC1 (stereo not drawn)	8	-2	.	-40*	11	0	-2.8	.
O=C(Nc1ccccc1Cl)N1C[C@H]2[C@@H](c3ccccc31)[C@@H](CO)N2Cc1ccccc1	0	1	-16	-38*	.	9	.	?
CC(C)(C)CC(=O)Nc1ccccc1N1CCN(c2ccccc2)CC1	7	.	-2	-19*	-25	-2	-18	-14
CCS(=O)(=O)N1CCCCN2[C@H](CO)[C@H](c3ccc(-c4ccc(C#N)cc4)cc3)[C@@H]2C1	0	2	-1	-4	.	21	.	.
COCC(=O)Nc1ccc2c(c1)[C@H]1C[C@@H](CC(=O)N(C)C)O[C@@H](CO)[C@H]1O2	-3	2	?	3	.	-44	.	.
